# M5 ag: human M5 muscarinic receptor agonists, primary screen, CHO-K1 cells, Fluo-8 calcium fluorescence | activation, % at 3 µM | AID 624037, 2012 | Muscarinic acetylcholine receptor M5 (Homo sapiens), P08912 | 0.19% of 360,000 active | CHO-K1 hM5 cells; 0% DMSO wells, 100% maximal acetylcholine response;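 active means activation above the run's mean over test compounds plus 3 SD, cut at about 23% in these data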;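 further: signal is peak over basal fluorescence ratio across the kinetic read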
# Target sequence (P08912 whole entry, looked up): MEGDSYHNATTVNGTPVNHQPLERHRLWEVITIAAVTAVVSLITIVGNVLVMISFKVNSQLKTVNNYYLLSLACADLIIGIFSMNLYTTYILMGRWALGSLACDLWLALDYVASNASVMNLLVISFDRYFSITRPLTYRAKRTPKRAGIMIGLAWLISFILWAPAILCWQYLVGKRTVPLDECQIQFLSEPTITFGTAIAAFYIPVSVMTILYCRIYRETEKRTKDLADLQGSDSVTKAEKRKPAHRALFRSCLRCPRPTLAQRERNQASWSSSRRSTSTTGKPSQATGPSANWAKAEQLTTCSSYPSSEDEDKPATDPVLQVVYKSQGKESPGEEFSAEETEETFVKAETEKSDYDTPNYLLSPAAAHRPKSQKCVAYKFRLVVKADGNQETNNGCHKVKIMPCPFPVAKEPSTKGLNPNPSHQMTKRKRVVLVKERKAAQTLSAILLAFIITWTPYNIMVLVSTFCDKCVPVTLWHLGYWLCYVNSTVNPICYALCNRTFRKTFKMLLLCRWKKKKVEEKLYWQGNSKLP
# CHRM4 PAM: human M4 muscarinic receptor positive allosteric modulators, primary screen, CHO-K1 cells, Fluo-8 calcium fluorescence; AID 624126, 2012; CHO-K1 hM4/Gqi5, ACh EC20; 0% = ACh EC20, 100% = maximal ACh; activation, % at 3 µM; 0.4% of 360,000 active; Muscarinic acetylcholine receptor M4 (Homo sapiens), P08173;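 active means activation above its plate's cutoff, the mean activation of sample wells plus 3 SD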
# M5 PAM: human M5 muscarinic receptor positive allosteric modulators, primary screen, CHO-K1 cells, Fluo-8 calcium fluorescence; Muscarinic acetylcholine receptor M5 (Homo sapiens), P08912; CHO-K1 hM5, ACh EC20 PAM; 0% = ACh EC20, 100% = ACh EC100; activation, % at 3 µM; 0.3% of 360,000 active;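 active means activation above the run cutoff, the mean activation of all test compounds plus 3 SD, cut at about 18% in these data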
#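 Probe or stimulus: acetylcholine, EC20 level; Assay system: human M5 receptor in CHO-K1 cells; Schedule: compound preincubation 140 s before EC20 acetylcholine addition; Technique: intracellular calcium via Fluo-8 fluorescence; Dosing: single-point, 3 µM nominal; Read-out basis: percent activation from peak-over-basal fluorescence ratio, scaled EC20-to-EC100 acetylcholine; Repeats: one well per compound, no replicates.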
# M4 antag: human M4 muscarinic receptor antagonists, primary screen, CHO cells, Fluo-8 calcium fluorescence. inhibition, % at 3 µM. 0.73% of 360,000 active. CHO-hM4 cells, ACh EC80. Muscarinic acetylcholine receptor M4 (Homo sapiens), P08173;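 active means inhibition above its plate's cutoff, the mean inhibition of sample wells plus 3 SD, cut at about 27% in these data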;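 further: 0% = acetylcholine EC80 with DMSO and 100% = DMSO without agonist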
# M4 ag: human M4 muscarinic receptor agonists, primary screen, CHO-K1 cells, Fluo-8 calcium fluorescence; Muscarinic acetylcholine receptor M4 (Homo sapiens), P08173; CHO-K1 hM4/Gqi5; vehicle 0%, full acetylcholine response 100%; activation, % at 3 µM; 0.14% of 360,000 active; AID 624127, 2012;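 active means activation above the run mean over all test wells plus 3 SD, cut at about 32% in these data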;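 further: peak over basal fluorescence ratio per well then scaled between controls; 0% = DMSO wells and 100% = acetylcholine at EC100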
# CHRM5 antagonist: human M5 muscarinic receptor antagonists, primary screen, CHO cells, Fluo-8 calcium fluorescence. Muscarinic acetylcholine receptor M5 (Homo sapiens), P08912. CHO-hM5 cells, ACh EC80. inhibition, % at 3 µM. 0.59% of 360,000 active;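 active means inhibition above a per-plate cutoff, the mean of that plate's test compounds plus 3 SD, cut at about 27% in these data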;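 further: 0% = acetylcholine EC80 with DMSO and 100% = DMSO without agonist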
# * = called active by the depositor. The list is not random: actives were taken first. Their share in the collection is about 1.8%.
SMILES,M5 ag,CHRM4 PAM,M5 PAM,M4 antag,M4 ag,CHRM5 antagonist
CC[n+]1ccccc1/C=C1\Sc2ccc(C)cc2N1C,-1,3,1,-10,0,0
COc1ccc([C@H]2CC(=O)C=C(c3ccc(CNC(=O)OC(C)(C)C)cc3)C2)cc1,2,-14,-39,28*,25,27
COc1cccc(C(=O)NC2CC(C)(C)Cc3c2cnn3-c2cccc(F)c2)c1OC (stereo not given),-4,-6,-10,6,3,28*
Cc1ccc(C)c(NC(=S)N(C)CCc2ccccn2)c1,-3,18*,10,-5,1,-5
CCc1ccc([C@@H]2CC(=O)[C@@H]3CN(S(=O)(=O)c4ccccc4)[C@H](c4ccc(OC)cc4)C[C@@H]3N2S(=O)(=O)c2ccc(C)cc2)cc1,0,-3,-7,-13,0,3
CCOC(=O)N1CCN(C(=O)c2cc3c(-c4cccc(OC)c4)nn(C)c3s2)CC1,2,-9,-5,6,5,-1
COc1cccc(NC(=O)Nc2ccc3nc(C)c(C)nc3c2)c1,0,3,1,-2,9,-1
OC1(c2cccs2)CN(c2ccc(Cl)cc2)C2=[N+]1CCCC2 (stereo not given),-18,-24,-32,30*,1,29*
COc1ccc(-c2nnc(-c3ccc(OCC(C)C)cc3)o2)cc1,-4,22*,9,-6,2,-6
Cc1csc(NC(=O)c2cc(-c3ccccc3)nc3ccccc23)n1,-1,-14,-18,3,9,28*
Cc1noc(NS(=O)(=O)c2ccc(NC(=O)/C=C/c3ccc(C(C)C)cc3)cc2)c1C,-2,5,-2,-3,0,0
COC(=O)[C@]12CCCCC=C1N(CCc1ccc(OC)c(OC)c1)C(=O)[C@H](CC(=O)NCc1cccc(C(F)(F)F)c1)C2,4,-2,-14,-6,27,6
CCN(CC(=O)Nc1c(F)cccc1F)C(=O)/C=C/c1ccc(OCC#N)c(OC)c1,4,29*,1,-6,2,-2
Cn1c(CCN2CCN(c3ccccn3)CC2)nc2cc(NC(=O)COc3ccc(Cl)cc3)ccc21,-5,-14,-16,21,22,27*
COc1ccc(CNC(=O)Nc2nc(C(N)Cc3ccc(Cl)cc3)cs2)cc1 (stereo not given),5,-4,-1,33*,28,15
Cc1ccc(OCc2ccc(C(=O)NNC(=S)NCC3CCCO3)o2)c([N+](=O)[O-])c1 (stereo not given),-1,5,19*,-3,2,-22
Cc1ccc(F)cc1CNC(=O)C1CCC(=O)N(CCc2ccccc2)C1 (stereo not given),-1,1,2,7,1,8
CC(C)n1cc(C(=O)c2ccccc2O)cc(C#N)c1=O,4,13,7,-7,4,-1
Cc1ccc(C)c(S(=O)(=O)N2CCC(c3nc4c(nnn4Cc4ccc(F)cc4)c(=O)[nH]3)CC2)c1,-3,-22,1,49*,0,4
Cc1ccc([N+](=O)[O-])c(OCCN2CCCCCC2)c1,-10,-6,-6,-13,2,1
COc1ccc(CCNC(=O)Cn2c(=O)n(-c3ccc(F)cc3)c(=O)c3sccc32)cc1OC,1,12,1,0,-1,0
Cc1ccc(NC(=O)CSCc2nc3c(nnn3Cc3ccc(F)cc3)c(=O)[nH]2)c(C)c1,6,9,21*,-8,2,-14
Cc1ccc(NC(=O)c2cccnc2)c([N+](=O)[O-])c1,-1,0,-3,-4,0,6
COc1ccc(-c2noc(CN(C)C(=O)CCCN3C(=O)[C@H]4CC=CC[C@H]4C3=O)n2)cc1,6,-2,0,-16,13,-8
COc1ccc(-c2sc3cc4c(cc3c2C#Cc2ccc(N)cc2)OCO4)cc1,26*,19,10,5,2,3
SMILES,M5 ag,CHRM4 PAM,M5 PAM,M4 antag,M4 ag,CHRM5 antagonist
COc1ccc(N=C2S/C(=C\c3ccc(N4CCOCC4)o3)C(=O)N2CCc2c[nH]c3ccccc23)cc1,10,-13,-1,45*,8,11
CCOC(=O)C1(C)CCCN(C(=O)c2cc(C)oc2C)C1 (stereo not given),0,9,7,-18,1,-8
COc1ccccc1Oc1ccc2c(c1)C(=O)N(c1cccc3ncccc13)C2=O,10,-12,-20,21,12,39*
O=C(OCCN1C(=O)c2ccccc2C1=O)c1ccco1,-8,-1,19*,-9,1,-7
Cc1cc(C)[n+](-c2ccc(C(C)C)cc2)c2[nH]c(=O)[nH]c(=O)c12,-7,-33,-9,41*,0,-1
C=CCn1c(=O)c(C(=O)Nc2ccccc2O)c(O)c2ccccc21,-10,-5,-4,4,0,-2
NS(=O)(=O)c1ccc(CCNC(=O)C(=O)NCC2OCCN2S(=O)(=O)c2cc(F)ccc2F)cc1 (stereo not given),3,-6,-11,0,15,11
CCCc1c(-c2ccc(F)cc2F)ncn1Cc1cccc(-c2ccccc2)c1,-3,-10,-15,6,3,16
CCc1c(C2(O)CCCCC2)[nH]c2cc(C(F)(F)F)ccc12,-6,-16,-23,42*,1,10
CCOc1ccc(N/C(N)=N/c2nc(C)cc(C)n2)cc1,16,-19,-17,50*,50*,39*
OCCN(CC#CCC(O)(c1ccccc1)C1CCCC1)CCO (stereo not given),-13,-1,7,-7,1,-1
O=C(Cc1ccc(Cl)cc1Cl)Nc1ccncc1,2,-1,-6,5,13,10
CC(C)(C)OC(=O)CC[C@@H](C(=O)NCCCCCCCCCCC(=O)N1CCN(C(=O)OC(C)(C)C)CC1)n1cc(CCCCCNC(=O)OC(C)(C)C)nn1,6,14,8,-11,4,-13
Cc1cnc(CNC(=O)c2ccc3sc([C@@H]4O[C@H](CO)[C@H](O)[C@H](O)[C@H]4O)nc3c2)cn1,-1,-3,-2,7,0,2
CCn1c(=O)c2cc(C(=O)NCCN(C)C)sc2c2ccccc21,-4,-4,19*,-4,1,-11
